One may read the Tmax as the time from dosing to the highest level. Usually Cmax stands for the maximum level reached in the sampled fluid or tissue. Broadly, the bioavailability is the share of a dose that reaches the circulation, judged against a reference dose that is usually intravenous. A lower bioavailability goes with little systemic uptake.

This is an account of results in ChEMBL document CHEMBL3872272, “Synthesis and optimization of novel α-phenylglycinamides as selective TRPM8 antagonists” (Bioorg Med Chem, 2017).

Data set [1] is described as follows: Tmax in Sprague-Dawley rat at 10 mg/kg, po administered as single dose by LC-MS/MS method. The data set is classed as ADME, organism-based. As to conditions: in vivo. The method in brief: (§1)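 Single oral (10 mg/kg) or intravenous (1 mg/kg) dose in rats, n = 3. Jugular vein blood taken at 2, 15 and 30 min and 1, 2, 4 and 6 h. Plasma concentrations measured by LC-MS/MS.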

The nature of data set [2]: Volume of distribution at steady state in Sprague-Dawley rat at 1 mg/kg, iv administered as single dose by LC-MS/MS method. It is filed as ADME, organism-based. The conditions noted are these: in vivo, read-out: Vdss. The procedure, abridged:
as §1

Data set [3] can be described thus: Plasma concentration in Sprague-Dawley rat model of distension-induced rhythmic bladder contraction at 1 mg/kg, iv measured after 15 mins. The data set is classed as ADME, organism-based.
Data set [4] in a line: Cmax in Sprague-Dawley rat at 10 mg/kg, po administered as single dose by LC-MS/MS method. It is filed as ADME, organism-based. Also on record: dose 10 mg/kg, route oral. As to conditions: in vivo. The method in brief: as §1
The nature of data set [5]: Bioavailability in Sprague-Dawley rat at 10 mg/kg, po administered as single dose by LC-MS/MS method. The data set is classed as ADME, organism-based. As to conditions: in vivo. The procedure, abridged: as §1
The nature of data set [6]: Plasma concentration in Sprague-Dawley rat model of distension-induced rhythmic bladder contraction at 10 mg/kg, po measured after 3.5 hrs. The data set is classed as ADME, organism-based.
The nature of data set [7]: Drug metabolism in rat plasma assessed as hydrolyzation of methyl ester to carboxylic acid. It is filed as ADME, cell-free.

As to `C[C@H](c1cc(F)cc(F)c1)N(C(=O)c1ccccc1)[C@@H](C(N)=O)c1ccccc1`, the Tmax in data set [1] was 50 min. The Vd in data set [2] is 1.2 L/kg. In data set [3], this compound returned a concentration at […] of 1120 nM. In data set [4], this compound gave a Cmax of 3230 nM. In data set [5], this compound returned a bioavailability of 59%. In data set [6], the concentration at 3.5 h is > 1000 nM.
On to `COC(=O)[C@@H](c1ccccc1)N(Cc1cccc(OC)c1)C(=O)c1ccccc1`, for which, in data set [7], the Drug metabolism entry is listed as “Metabolite_Detected”.
